# Test results taken from ChEMBL document CHEMBL3853321, “Optimization of Platelet-Derived Growth Factor Receptor (PDGFR) Inhibitors for Duration of Action, as an Inhaled Therapy for Lung Remodeling in Pulmonary Arterial Hypertension” (J Med Chem, 2016).
# Activity calls are given as the source filed them. No cut-off for these calls is given here.
# Legend:
# Rattus norvegicus [1] = assay: Anti-remodeling activity in rat monocrotaline model of pulmonary arterial hypertension assessed as reduction in MCT-induced muscularization of small blood vessels in lung at 100 mg/kg, po administered once daily for 7 days by histological analysis
# [2] = Drug uptake in blood of rat monocrotaline model of pulmonary arterial hypertension at 100 mg/kg, po; format: ADME, organism-based; conditions: in vivo, read-out: Drug uptake
# Rattus norvegicus [3] = assay: In vivo receptor occupancy at PDGFR-beta kinase domain in rat lung at 1 mg/kg, it measured after 7 hrs by immunoprecipitation assay; format: functional
# [4] = Drug uptake in rat lung at 1 mg/kg, it at 7 hrs; format: ADME, organism-based; conditions: inhaled or intranasal, read-out: Drug uptake
# Outline: (§1)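 Single intratracheal dose as a solution in 10% PEG200/[…] D5W vehicle; compound concentration measured in lung tissue at 7 h or 24 h after dosing.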
# [5] = Transcellular permeability of the compound by PAMPA; format: ADME
# [6] = Solubility of the compound using 10%PEG200/[…]D5W by high-throughput assay; format: physicochemical
# Outline: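 Solubility determined in the intratracheal dosing vehicle, 10% PEG200/[…] D5W.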
# Rattus norvegicus [7] = assay: In vivo receptor occupancy at PDGFR-beta kinase domain in rat lung at 0.1 mg/kg, it measured after 7 hrs by immunoprecipitation assay; format: functional
# Rattus norvegicus [8] = assay: In vivo receptor occupancy at PDGFR-beta kinase domain in rat lung at 0.4 mg/kg, it measured after 7 hrs by immunoprecipitation assay; format: functional
# [9] = Drug uptake in rat lung at 0.4 mg/kg, it at 24 hrs; format: ADME, organism-based; conditions: inhaled or intranasal, read-out: Drug uptake
# Outline: as §1
# [10] = Drug uptake in rat lung at 0.4 mg/kg, it at 7 hrs; format: ADME, organism-based; conditions: inhaled or intranasal, read-out: Drug uptake
# Outline: as §1
# [11] = Drug uptake in rat lung at 0.1 mg/kg, it at 7 hrs; format: ADME, organism-based; conditions: inhaled or intranasal, read-out: Drug uptake
# Outline: as §1
# Rattus norvegicus [12] = assay: In vivo receptor occupancy at PDGFR-beta kinase domain in rat lung at 0.4 mg/kg, it measured after 24 hrs by immunoprecipitation assay; format: functional
# Rattus norvegicus [13] = assay: In vivo receptor occupancy at PDGFR-beta kinase domain in rat lung at 0.1 mg/kg, it measured after 24 hrs by immunoprecipitation assay; format: functional
# [14] = Drug uptake in rat lung at 0.1 mg/kg, it at 24 hrs; format: ADME, organism-based; conditions: inhaled or intranasal, read-out: Drug uptake
# Outline: as §1
# [15] = Drug uptake in blood of rat monocrotaline model of pulmonary arterial hypertension at 0.1 mg/kg, it; format: ADME, organism-based; conditions: in vivo, inhaled_or_intranasal, read-out: Drug uptake
# [16] = target: T1, Muscarinic acetylcholine receptor M1 (Homo sapiens, UniProt P11229); assay: Inhibition of M1 receptor (unknown origin)
# T1 sequence (P11229 whole entry): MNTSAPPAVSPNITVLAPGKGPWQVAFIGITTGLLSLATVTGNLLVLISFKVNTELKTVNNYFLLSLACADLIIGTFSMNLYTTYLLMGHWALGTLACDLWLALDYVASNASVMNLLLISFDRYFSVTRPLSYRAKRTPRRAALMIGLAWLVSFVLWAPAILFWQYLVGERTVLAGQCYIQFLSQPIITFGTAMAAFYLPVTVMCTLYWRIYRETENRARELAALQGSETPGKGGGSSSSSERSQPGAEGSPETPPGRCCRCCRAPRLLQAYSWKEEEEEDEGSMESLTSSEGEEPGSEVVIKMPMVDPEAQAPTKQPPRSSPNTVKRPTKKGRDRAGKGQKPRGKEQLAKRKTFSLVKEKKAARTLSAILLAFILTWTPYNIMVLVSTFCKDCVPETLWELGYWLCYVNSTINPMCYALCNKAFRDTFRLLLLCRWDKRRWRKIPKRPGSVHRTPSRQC
# Histamine H3 receptor = Histamine H3 receptor (Homo sapiens, UniProt Q9Y5N1); assay: Inhibition of H3 receptor (unknown origin)
# [17] = target: Voltage-gated inwardly rectifying potassium channel KCNH2 (Homo sapiens, UniProt Q12809); assay: Inhibition of human ERG
# Rattus norvegicus [18] = assay: Anti-remodeling activity in rat monocrotaline model of pulmonary arterial hypertension assessed as reduction in MCT-induced muscularization of small blood vessels in lung at 0.03 mg/kg, it administered twice daily for 7 days by histological analysis relative to control; format: functional; design: scale not given: the % may be the effect or the level left
# Outline: (§2)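 Rats given monocrotaline two weeks beforehand so pathology develops; compound then given intratracheally twice daily for seven days (therapeutic mode). Read-out: percentage of fully muscularized small pulmonary vessels; group values given as mean with SEM.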
# [19] = Oral bioavailability in it dosed rat; format: ADME, organism-based; conditions: in vivo
# [20] = Drug uptake in blood of rat monocrotaline model of pulmonary arterial hypertension at 0.01 mg/kg, it; format: ADME, organism-based; conditions: in vivo, inhaled_or_intranasal, read-out: Drug uptake
# [21] = Half life in rat; format: ADME; conditions: in vivo
# Rattus norvegicus [22] = assay: Anti-remodeling activity in it dosed rat monocrotaline model of pulmonary arterial hypertension assessed as reduction in MCT-induced muscularization of small blood vessels in lung administered twice daily for 7 days by histological analysis; format: functional; conditions: 168 h, read-out: MED
# Outline: as §2
# [23] = Drug uptake in blood of rat monocrotaline model of pulmonary arterial hypertension at 0.03 mg/kg, it; format: ADME, organism-based; conditions: in vivo, inhaled_or_intranasal, read-out: Drug uptake
# [24] = target: Platelet-derived growth factor receptor alpha (Homo sapiens, UniProt P16234); assay: Inhibition of PDGFRalpha kinase domain (unknown origin) assessed as reduction in probe peptide substrate phosphorylation by capillary electrophoresis
# Platelet-derived growth factor receptor alpha, sequence (P16234 whole entry, the tested form may be a part): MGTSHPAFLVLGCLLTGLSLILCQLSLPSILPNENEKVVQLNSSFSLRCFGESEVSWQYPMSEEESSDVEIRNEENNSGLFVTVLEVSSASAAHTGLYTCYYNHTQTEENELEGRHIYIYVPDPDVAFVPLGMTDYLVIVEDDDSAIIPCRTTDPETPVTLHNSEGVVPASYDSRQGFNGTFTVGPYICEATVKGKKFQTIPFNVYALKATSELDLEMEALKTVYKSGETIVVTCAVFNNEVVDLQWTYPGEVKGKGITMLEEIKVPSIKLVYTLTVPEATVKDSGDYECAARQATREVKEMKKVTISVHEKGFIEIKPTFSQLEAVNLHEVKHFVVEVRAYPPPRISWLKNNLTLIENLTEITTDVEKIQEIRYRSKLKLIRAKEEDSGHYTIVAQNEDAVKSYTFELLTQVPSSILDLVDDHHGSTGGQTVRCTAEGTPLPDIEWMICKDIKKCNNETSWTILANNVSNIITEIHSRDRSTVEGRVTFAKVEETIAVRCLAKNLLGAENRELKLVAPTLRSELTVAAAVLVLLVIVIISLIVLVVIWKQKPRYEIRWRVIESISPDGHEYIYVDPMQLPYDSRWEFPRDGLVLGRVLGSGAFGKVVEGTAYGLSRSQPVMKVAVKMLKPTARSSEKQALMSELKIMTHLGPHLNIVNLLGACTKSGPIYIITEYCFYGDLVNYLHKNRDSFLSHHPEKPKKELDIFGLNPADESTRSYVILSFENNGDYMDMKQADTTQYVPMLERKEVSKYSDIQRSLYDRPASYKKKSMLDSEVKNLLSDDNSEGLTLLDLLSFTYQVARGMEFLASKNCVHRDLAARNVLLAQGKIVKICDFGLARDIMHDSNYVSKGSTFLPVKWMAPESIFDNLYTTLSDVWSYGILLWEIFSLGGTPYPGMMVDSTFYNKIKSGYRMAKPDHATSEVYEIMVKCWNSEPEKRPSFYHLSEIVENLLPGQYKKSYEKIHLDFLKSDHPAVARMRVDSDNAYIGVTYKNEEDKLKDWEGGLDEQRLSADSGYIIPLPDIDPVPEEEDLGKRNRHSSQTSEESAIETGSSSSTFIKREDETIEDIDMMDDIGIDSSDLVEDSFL
# Voltage-gated inwardly rectifying potassium channel KCNH2, sequence (Q12809 whole entry): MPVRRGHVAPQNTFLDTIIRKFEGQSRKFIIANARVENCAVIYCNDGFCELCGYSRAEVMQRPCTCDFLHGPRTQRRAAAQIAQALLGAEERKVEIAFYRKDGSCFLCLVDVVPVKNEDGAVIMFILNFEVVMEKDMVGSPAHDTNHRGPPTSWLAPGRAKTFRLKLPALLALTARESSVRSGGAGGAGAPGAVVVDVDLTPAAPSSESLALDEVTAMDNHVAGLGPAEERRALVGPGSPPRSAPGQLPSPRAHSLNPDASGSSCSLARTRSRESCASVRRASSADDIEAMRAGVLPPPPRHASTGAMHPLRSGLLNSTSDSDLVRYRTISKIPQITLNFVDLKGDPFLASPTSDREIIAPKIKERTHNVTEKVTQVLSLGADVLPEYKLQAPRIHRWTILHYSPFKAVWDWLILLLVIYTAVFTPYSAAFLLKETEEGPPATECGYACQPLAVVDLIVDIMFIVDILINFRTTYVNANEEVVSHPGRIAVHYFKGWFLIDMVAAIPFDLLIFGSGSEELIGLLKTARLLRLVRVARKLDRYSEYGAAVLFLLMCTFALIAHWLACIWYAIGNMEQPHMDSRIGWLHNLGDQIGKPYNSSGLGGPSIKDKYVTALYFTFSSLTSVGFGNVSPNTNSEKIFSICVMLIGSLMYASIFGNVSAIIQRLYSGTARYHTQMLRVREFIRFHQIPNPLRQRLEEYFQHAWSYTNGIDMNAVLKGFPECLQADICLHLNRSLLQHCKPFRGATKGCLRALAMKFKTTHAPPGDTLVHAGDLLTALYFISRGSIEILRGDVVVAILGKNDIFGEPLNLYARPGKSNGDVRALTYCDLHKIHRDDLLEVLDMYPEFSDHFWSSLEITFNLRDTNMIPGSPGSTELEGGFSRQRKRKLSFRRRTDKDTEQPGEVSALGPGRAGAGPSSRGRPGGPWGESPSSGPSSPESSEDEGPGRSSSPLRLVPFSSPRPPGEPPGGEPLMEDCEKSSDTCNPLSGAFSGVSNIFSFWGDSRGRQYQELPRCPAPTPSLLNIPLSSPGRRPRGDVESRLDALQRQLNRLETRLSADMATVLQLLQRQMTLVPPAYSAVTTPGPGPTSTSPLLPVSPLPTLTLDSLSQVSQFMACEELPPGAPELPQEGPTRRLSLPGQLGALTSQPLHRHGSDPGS
# Histamine H3 receptor, sequence (Q9Y5N1 whole entry): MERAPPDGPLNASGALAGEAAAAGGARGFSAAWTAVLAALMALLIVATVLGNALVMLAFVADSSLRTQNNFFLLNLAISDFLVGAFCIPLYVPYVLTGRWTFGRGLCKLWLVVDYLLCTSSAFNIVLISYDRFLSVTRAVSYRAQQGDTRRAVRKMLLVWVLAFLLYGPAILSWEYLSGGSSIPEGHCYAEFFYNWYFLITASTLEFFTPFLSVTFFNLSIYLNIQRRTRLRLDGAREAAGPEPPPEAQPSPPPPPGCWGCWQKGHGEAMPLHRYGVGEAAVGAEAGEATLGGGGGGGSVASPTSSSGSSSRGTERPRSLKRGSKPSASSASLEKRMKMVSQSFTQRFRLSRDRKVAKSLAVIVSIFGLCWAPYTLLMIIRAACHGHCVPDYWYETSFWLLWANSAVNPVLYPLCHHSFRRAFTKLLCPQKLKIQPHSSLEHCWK
smiles,measurement,setting,value
Cc1ccc(NC(=O)c2ccc(CN3CCN(C)CC3)cc2)cc1Nc1nccc(-c2cccnc2)n1 [IMATINIB],Activity,Rattus norvegicus [1],Active
same,concentration,[2],306000 nM
Cn1nccc1-c1ccn2c(C(=O)Nc3cc(C(=O)NCc4ccc(F)c(F)c4)ccc3F)cnc2c1,Occ,Rattus norvegicus [3],27%
same,concentration at 7 h,[4],276000 nM
same,permeability,[5],11%
same,solubility,[6],< 10 µg/mL
CN1CCN(c2ccccc2CNC(=O)c2ccc(F)c(NC(=O)c3cnc4cc(-c5ccnn5C)ccn34)c2)CC1,Occ,Rattus norvegicus [7],54%
same,Occ,Rattus norvegicus [8],70%
same,concentration at 24 h,[9],60 nM
same,concentration at 7 h,[10],687 nM
same,concentration at 7 h,[11],687 nM
same,permeability,[5],4.8%
same,solubility,[6],770 µg/mL
same,Occ,Rattus norvegicus [12],9%
CN1CCN(c2ccccc2CNC(=O)c2ccc(F)c(NC(=O)c3cnc4cc(-c5cnn(C)c5)ccn34)c2)CC1,permeability,[5],26.3%
C[C@@H]1CCC[C@H](C)N1CCNC(=O)c1ccc(F)c(NC(=O)c2cnc3cc(-c4ccnn4C)ccn23)c1,Occ,Rattus norvegicus [7],75%
same,concentration at 7 h,[11],302 nM
same,Occ,Rattus norvegicus [13],0%
same,concentration at 24 h,[14],44 nM
same,permeability,[5],5.4%
same,solubility,[6],590 µg/mL
CN1CCN(c2ccccc2CNC(=O)c2ccc(F)c(NC(=O)c3cnc4ccccn34)c2)CC1,permeability,[5],83.1%
Cc1ncc(C(=O)NCc2ccccc2N2CCN(C)CC2)cc1NC(=O)c1cnn2cc(-c3ccnn3C)ccc12,Occ,Rattus norvegicus [8],83%
same,concentration at 7 h,[10],3950 nM
same,permeability,[5],17%
same,solubility,[6],> 1000 µg/mL
Cc1ncc(C(=O)NCCN2CCCC2(C)C)cc1NC(=O)c1cnn2cc(-c3cnn(C)c3)ccc12,concentration,[15],1900 nM
same,IC50,[16],5 µM
same,Occ,Rattus norvegicus [7],88%
same,IC50,Histamine H3 receptor,5 µM
same,IC50,[17],> 30 µM
same,Activity,Rattus norvegicus [18],14.3%
same,concentration at 7 h,[11],1300 nM
same,Occ,Rattus norvegicus [13],81%
same,concentration at 24 h,[14],680 nM
same,bioavailability,[19],90%
same,permeability,[5],4.7%
same,concentration,[20],210 nM
same,half-life,[21],14 h
same,solubility,[6],> 1000 µg/mL
same,minimal effective dose,Rattus norvegicus [22],0.03 mg/kg
same,concentration,[23],750 nM
Cn1nccc1-c1ccn2c(C(=O)Nc3cc(C(=O)NCCN4CCCC4(C)C)ccc3F)cnc2c1,permeability,[5],0.6%
CN1CCN(c2ccccc2CNC(=O)c2ccc(F)c(NC(=O)c3cnn4cc(-c5ccnn5C)ccc34)c2)CC1,Occ,Rattus norvegicus [8],29%
same,concentration at 7 h,[10],221 nM
same,permeability,[5],70%
same,solubility,[6],> 1000 µg/mL
Cn1nccc1-c1ccn2c(C(=O)Nc3cc(C(=O)NCC4CCC(C)(C)O4)ccc3F)cnc2c1 (centres undefined),permeability,[5],81%
CN(CCNC(=O)c1ccc(F)c(NC(=O)c2cnc3cc(-c4ccnn4C)ccn23)c1)C(C)(C)C,permeability,[5],0%
CCN(CCNC(=O)c1ccc(F)c(NC(=O)c2cnc3cc(-c4ccnn4C)ccn23)c1)C(C)(C)C,permeability,[5],23%
CN1CCN(c2ccccc2CNC(=O)c2ccc(F)c(NC(=O)c3cnc4cc(-c5cccnc5)ccn34)c2)CC1,permeability,[5],23%
CN1CCN(c2ccccc2CNC(=O)c2ccc(F)c(NC(=O)c3cnc4cc(-c5cc[nH]n5)ccn34)c2)CC1,IC50,[24],< 0.0001 µM
same,permeability,[5],0%
Cn1cc(-c2ccn3c(C(=O)Nc4cc(C(=O)NCCN5CCCC5(C)C)ccc4F)cnc3c2)cn1,Occ,Rattus norvegicus [7],82%
same,concentration at 7 h,[11],1030 nM
same,Occ,Rattus norvegicus [13],51%
same,concentration at 24 h,[14],420 nM
same,permeability,[5],0.7%
same,solubility,[6],> 1000 µg/mL
